Experimental data reported in ChEMBL document CHEMBL4613249, “Serendipitous Discovery of Leucine and Methionine Depletion Agents during the Search for Polyamine Transport Inhibitors” (J Med Chem, 2020).
Active and inactive are the calls of the source. The rule behind the calls is not given here.

Experiments:
L3.6pl [1] = experiment: Effect on polyamine level in human L3.6PL cells assessed as leucine level per mg protein in supernatant at 5 uM measured after 72 hrs in presence of amine oxidase suppressor aminoguanidine by LCMS analysis (reference value: 18009 +/- 9061 pmol/mg); type: functional
L3.6pl [2] = experiment: Effect on polyamine level in human L3.6PL cells assessed as arginine level per mg protein in supernatant at 5 uM measured after 72 hrs in presence of amine oxidase suppressor aminoguanidine by LCMS analysis (reference value: 22121 +/- 10585 pmol/mg); type: functional
[3] = target: Large neutral amino acids transporter small subunit 1 (Homo sapiens) (UniProt Q01650); experiment: Inhibition of LAT1-mediated [3H]-leucine uptake in human L3.6PL cells at 2 to 7 uM preincubated for 24 hrs at 37 degree C followed by HBBS addition and compound washout and subsequent compound dosing measured after 30 mins by scintillation counter method; type: cell-based
In short: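 L3.6pl cells were preincubated 24 h at 37°C with compound, washed and placed in HBSS. Compound was then added back just before ³H-leucine, followed by a 30 min incubation at 37°C. After cold washes, radioactivity was counted and normalized to μg protein.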

CHO-K1 = experiment: Cytotoxicity against CHOK1 cells assessed as effect on cell growth at < 7 uM measured after 48 hrs by MTS assay; type: cell-based, Cricetulus griseus; conditions: chinese hamster, cho-k1, 48 h
[4] = Selectivity index, ratio of IC50 for cytotoxicity against CHOK1 cells assessed as reduction in cell viability after 48 hrs by MTS assay to IC50 for […] human L3.6PL cells assessed as reduction in cell viability after 48 hrs by MTS assay
In short: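 The ratio is of 48 h IC50 values from MTS growth assays. CHO K1/CHO-MG cells were plated at 1000 cells/well and L3.6pl at 500 cells/well, drug in PBS was added after overnight incubation, and absorbance was read at 490 nm. IC50 is 50% growth versus untreated control; runs were done twice in triplicate.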

L3.6pl [5] = experiment: Effect on polyamine level in human L3.6PL cells assessed as arginine level per mg protein in supernatant at 2 uM measured after 72 hrs in presence of amine oxidase suppressor aminoguanidine by LCMS analysis (reference value: 22121 +/- 10585 pmol/mg); type: functional
[6] = target: Large neutral amino acids transporter small subunit 1 (Homo sapiens) (UniProt Q01650); experiment: Inhibition of LAT1-mediated amino acid transport in human L3.6PL cells assessed as reduction in intracellular leucine level by measuring leucine level per mg protein in cell lysate at 2 uM measured after 72 hrs by LCMS analysis (reference value: 232 +/- 10 pmol/mg); type: cell-based
In short: (§1)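 L3.6pl cells (50,000 cells/mL, 10 mL, 1 mM aminoguanidine) were seeded in poly-lysine-treated 9 cm dishes and incubated overnight at 37°C. They were then dosed with compound at 2, 5 or 7 μM from PBS stocks (2, 5, 7 mM) and incubated 72 h. Runs were done in triplicate, with amino acid levels per mg protein.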

L3.6pl [7] = experiment: Effect on polyamine level in human L3.6PL cells assessed as acetyl spermidine level per mg protein in supernatant at 2 uM measured after 72 hrs in presence of amine oxidase suppressor aminoguanidine by LCMS analysis (reference value: 1936 +/- 1365 pmol/mg); type: functional
[8] = target: Large neutral amino acids transporter small subunit 1 (Homo sapiens) (UniProt Q01650); experiment: Inhibition of LAT1-mediated [3H]-leucine uptake in human L3.6PL cells at 2 to 20 uM and 37 degree C measured after 2 mins by scintillation counter method; type: cell-based
[9] = target: Large neutral amino acids transporter small subunit 1 (Homo sapiens) (UniProt Q01650); experiment: Induction of LAT1-mediated polyamine efflux in human L3.6PL cells assessed as increase in [3H]leucine efflux at 60 uM measured after 30 mins at 37 degC by scintillation counting method; type: cell-based
In short: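 L3.6pl cells preloaded 5 min at 37°C with 3H-leucine and washed three times with cold HBSS. Compound (60 μM) given alone for 30 min at 37°C. Radioactivity of released 3H-leucine counted in the supernatant. Untreated and 100 μM unlabeled leucine lanes set the efflux range.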

L3.6pl [10] = experiment: Effect on polyamine level in human L3.6PL cells assessed as acetyl spermine level per mg protein in supernatant at 2 uM measured after 72 hrs in presence of amine oxidase suppressor aminoguanidine by LCMS analysis (reference value: 77 +/- 43 pmol/mg); type: functional
L3.6pl [11] = experiment: Effect on polyamine level in human L3.6PL cells assessed as decrease in intracellular spermidine level at 7 uM measured after 72 hrs in presence of amine oxidase suppressor aminoguanidine […] relative to control; type: functional; parameters: scale not given: the % may be the effect or the level left
L3.6pl [12] = experiment: Effect on polyamine level in human L3.6PL cells assessed as spermine level per mg protein in supernatant at 2 uM measured after 72 hrs in presence of amine oxidase suppressor aminoguanidine by LCMS analysis (reference value: 6152 +/- 5596 pmol/mg); type: functional
[13] = target: Large neutral amino acids transporter small subunit 1 (Homo sapiens) (UniProt Q01650); experiment: Inhibition of LAT1-mediated amino acid transport in human L3.6PL cells assessed as reduction in intracellular leucine level measured after 72 hrs by LCMS analysis; type: cell-based; in short: as §1

Sequence of Large neutral amino acids transporter small subunit 1 (Homo sapiens) (Q01650 whole entry): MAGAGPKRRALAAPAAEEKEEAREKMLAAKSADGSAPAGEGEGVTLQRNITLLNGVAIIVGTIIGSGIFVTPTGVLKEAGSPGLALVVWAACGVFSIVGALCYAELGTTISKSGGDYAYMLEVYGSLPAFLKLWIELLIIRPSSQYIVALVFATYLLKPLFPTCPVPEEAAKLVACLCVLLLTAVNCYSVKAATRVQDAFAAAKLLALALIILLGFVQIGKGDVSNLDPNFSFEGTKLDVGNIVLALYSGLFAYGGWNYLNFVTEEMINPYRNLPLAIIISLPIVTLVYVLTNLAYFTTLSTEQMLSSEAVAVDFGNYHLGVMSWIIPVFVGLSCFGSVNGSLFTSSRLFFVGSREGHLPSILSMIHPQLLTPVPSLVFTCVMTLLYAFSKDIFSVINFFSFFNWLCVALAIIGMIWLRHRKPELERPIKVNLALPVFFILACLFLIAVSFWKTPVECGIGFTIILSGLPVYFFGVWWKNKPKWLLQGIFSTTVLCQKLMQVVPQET

- inhibition [3]: inactive
- Activity [6]: 152 pmol/mg
- inhibition [8]: inactive
- Activity [9]: Active
- inhibition [13]: Dose-dependent effect
Compound: CC(C)CCN1CCN([C@@H](CNCc2ccccc2)CC2CCCCC2)C[C@@H]1CC(C)C
- Activity (L3.6pl [1]): 202092 pmol/mg
- Activity (L3.6pl [2]): 43243 pmol/mg
- Activity (CHO-K1): Non-Toxic
- Ratio IC50 [4]: 2
- Activity (L3.6pl [5]): 18396 pmol/mg
- Activity (L3.6pl [7]): 1649 pmol/mg
- Activity (L3.6pl [10]): 49 pmol/mg
- Activity (L3.6pl [11]): 50%
- Activity (L3.6pl [12]): 2532 pmol/mg
